ChEMBL document CHEMBL1166017, “Alpneumines A-H, new anti-melanogenic indole alkaloids from Alstonia pneumatophora” (Bioorg Med Chem, 2010)
pIC50: −log10 of the molar value. Activity calls are given as the source filed them. No cut-off for these calls is given here.

Tests used:
Tyrosinase = target: T1, Tyrosinase (Agaricus bisporus, UniProt O42713); experiment: Inhibition of mushroom tyrosinase
T1 sequence (O42713 whole entry): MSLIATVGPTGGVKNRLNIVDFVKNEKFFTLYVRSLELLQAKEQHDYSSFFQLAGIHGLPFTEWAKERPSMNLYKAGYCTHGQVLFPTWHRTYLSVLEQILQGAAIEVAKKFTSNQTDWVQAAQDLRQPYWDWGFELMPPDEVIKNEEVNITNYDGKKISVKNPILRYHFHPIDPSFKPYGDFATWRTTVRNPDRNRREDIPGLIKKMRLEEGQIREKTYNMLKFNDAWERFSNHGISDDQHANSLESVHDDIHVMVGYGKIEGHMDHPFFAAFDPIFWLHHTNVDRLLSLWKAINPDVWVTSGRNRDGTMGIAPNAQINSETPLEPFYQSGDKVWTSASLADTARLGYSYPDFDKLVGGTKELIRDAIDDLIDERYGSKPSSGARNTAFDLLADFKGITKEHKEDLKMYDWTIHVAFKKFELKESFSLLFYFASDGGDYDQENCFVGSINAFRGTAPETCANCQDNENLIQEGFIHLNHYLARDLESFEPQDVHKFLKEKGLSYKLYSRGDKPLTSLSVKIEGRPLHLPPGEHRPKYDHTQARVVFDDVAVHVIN

B16 [1] = experiment: Antimelanogenic activity in mouse B16 cells assessed as decrease in intracellular melanin level after 4 days; type: functional, cell-based; conditions: B16, 96 h
Procedure, shortened: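 B16 cells in DMEM with 10% FBS and penicillin/streptomycin, seeded at 5000 cells/well and preincubated 24 h at 37 °C in 5% CO2. Cultured with IBMX (100 µM) with or without sample at 6.3–100 µM for 48 h, then in fresh medium under the same conditions for a further 48 h. Cells dissolved in 1 N NaOH at 90 °C for 1 h. Relative melanin read at 400 nm. Arbutin was the positive control.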

B16 [2] = experiment: Antimelanogenic activity in mouse B16 cells assessed as decrease in intracellular melanin level at IC50 after 4 days; type: functional; set-up: scale not given: the % may be the effect or the level left
B16 [3] = experiment: Inhibition of tyrosinase expression in mouse B16 cells after 1 hr by Western blotting; type: functional, cell-based
Procedure, shortened: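 B16 cells were treated with sample at 50 and 75 µM plus 0.1 mM IBMX, then lysed. Lysates were run on 7.5% SDS–PAGE and transferred to PVDF, which was blocked 1 h in 5% skim milk. Anti-tyrosinase (1:2000) was applied overnight and anti-β-actin (1:2000) for 1 h, followed by HRP-conjugated secondary IgG.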

B16 [4] = experiment: Cytotoxicity against mouse B16 cells assessed as cell viability after 4 days by MTT assay; type: cell-based; conditions: b16, 96 h
Procedure, shortened: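 B16 cells were cultured as for the melanin assay: IBMX 100 µM and sample at 6.3–100 µM for 4 days. MTT (5 mg/mL solution) was added for 2 h, and the formazan was dissolved in DMSO. Absorbance was read at 550 and 700 nm. Viability was taken from the absorbance difference between samples and controls, in triplicate.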

Row | Compound | pIC50 (B16 [1]) | pIC50 (Tyrosinase) | Activity (B16 [2]) [%] | also measured
1 | COC(=O)C1=C2Nc3c(O)cccc3[C@]23CC[N+]2([O-])C[C@H](C(C)=O)[C@H]1C[C@H]32 (some centres not stated) [ALPNEUMINE A] |  | < 4.00 |  | 
2 | COC(=O)C1=C2Nc3c(O)cccc3[C@]23CCN2C[C@H](C(C)=O)[C@H]1C[C@@H]23 [ALPNEUMINE B] |  | < 4.00 |  | 
3 | COC(=O)C1=C2Nc3ccccc3[C@]23CC[N+]2([O-])C[C@H](C(C)=O)[C@H]1C[C@H]32 (some centres not stated) [ALPNEUMINE C] |  | < 4.00 |  | 
4 | COC(=O)C1=C2Nc3c(O)cccc3[C@]23CCN2C[C@@H](C(C)=O)[C@H]1C[C@@H]23 [ALPNEUMINE D] |  | < 4.00 |  | 
5 | COC(=O)C1=C2Nc3ccccc3[C@]23CCN2C[C@@H](C(C)=O)[C@H]1C[C@@H]23 [ALPNEUMINE E] | 4.15 | < 4.00 |  | 
6 | COC(=O)[C@@]12CO[C@@]3(O)[C@H]1CCN1CC[C@H]3[C@@H]1c1c2[nH]c2ccccc12 [ALPNEUMINE F] |  | < 4.00 |  | 
7 | COC(=O)[C@@]12COCC[C@H]3[C@@H]1CC[N@+](C)([O-])[C@H]3c1c2[nH]c2ccccc12 [ALPNEUMINE H] |  | < 4.00 |  | 

The next lines start with results.

Row | pIC50 (B16 [1]) | Compound | pIC50 (Tyrosinase) | Activity (B16 [2]) [%] | also measured
8 | 4.23 | CC[C@]12CCC[N+]3([O-])CCc4c(n(c5ccccc45)[C@@](O)(C(=O)OC)C1)[C@H]23 (some centres not stated) [ALPNEUMINE G] | < 4.00 | <50 | Activity (B16 [3]): Active; Activity (B16 [4]): Dose-dependent effect
9 | 4.30 | CC[C@@]12C=C(C(=O)OC)n3c4c(c5ccccc53)CCN(CCC1)[C@H]42 [APOVINCAMINE] |  | <50 | 
10 | 4.16 | CC[C@]12CCCN3CCc4c(n(c5ccccc45)[C@@](O)(C(=O)OC)C1)[C@@H]32 [VINCAMINE] |  | <50 | 
